Measured values: ChEMBL document CHEMBL1137655, “Isoxyl activation is required for bacteriostatic activity against Mycobacterium tuberculosis” (2007)
Values after ≈ are worked out from the molar mass of the structure shown.

How the values were obtained:
[1] = system: Mycobacterium tuberculosis; test: microbe, parasite or virus in culture; conditions: Mt103
[2] = system: Mycobacterium tuberculosis; test: microbe, parasite or virus in culture; conditions: H37Rv
[3] = system: Mycobacterium tuberculosis; test: Antimycobacterial activity against wild-type Mycobacterium tuberculosis H37Rv ATCC 25618 expressing VV16 plasmid by colorimetric resazurin microtiter assay; format: functional
Method in brief: (§1)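 Resazurin colorimetric microtiter MIC in 7H9-ADC broth with 2% DMSO at 37°C; strains carry empty pVV16 or pVVethA complementation vector; ISO tested up to 40 μg/ml, highest soluble level.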

[4] = system: Mycobacterium tuberculosis H37Rv; test: Inhibition of Mycobacterium tuberculosis H37Rv recombinant DesA3-mediated unsaturated fatty acid synthesis using Mycobacterium smegmatis MC2155 membrane and partially purified EthA as cofactors assessed as oleic acid levels relative to control; parameters: scale not given: the % may be the effect or the level left
Method in brief: (§2)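 Cell-free desaturation: 0.5 mg M. smegmatis membrane protein, 3 μg His-tagged DesA3 purified from M. smegmatis, 500 μM palmitoyl-CoA, 1 mM NADPH, ±6 μg purified EthA, ISO 0 or 10 μg/ml final, 25 mM Tris-HCl pH 7.5; 75 min at 30°C; chloroform:methanol extraction, methyl esters, GC relative percentages.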

[5] = system: Mycobacterium tuberculosis H37Rv; test: Inhibition of Mycobacterium tuberculosis H37Rv recombinant DesA3-mediated unsaturated fatty acid synthesis using Mycobacterium smegmatis MC2155 membrane and partially purified EthA as cofactors assessed as palmitic acid levels relative to control; parameters: scale not given: the % may be the effect or the level left
Method in brief: as §2

[6] = system: Mycobacterium tuberculosis H37Rv; test: Inhibition of Mycobacterium tuberculosis H37Rv recombinant DesA3-mediated unsaturated fatty acid synthesis using Mycobacterium smegmatis MC2155 membrane and partially purified EthA as cofactors assessed as palmitoleic acid levels relative to control; parameters: scale not given: the % may be the effect or the level left
Method in brief: as §2

[7] = system: Mycobacterium tuberculosis H37Rv; test: Inhibition of Mycobacterium tuberculosis H37Rv recombinant DesA3-mediated unsaturated fatty acid synthesis using Mycobacterium smegmatis MC2155 membrane as cofactor assessed as oleic acid levels relative to control; parameters: scale not given: the % may be the effect or the level left
Method in brief: as §2

[8] = system: Mycobacterium tuberculosis; test: Antimycobacterial activity against Mycobacterium tuberculosis isolate Mt103 expressing VV16 plasmid by colorimetric resazurin microtiter assay; format: functional
Method in brief: as §1

[9] = system: Mycobacterium tuberculosis H37Rv; test: Inhibition of Mycobacterium tuberculosis H37Rv recombinant DesA3-mediated unsaturated fatty acid synthesis using Mycobacterium smegmatis MC2155 membrane as cofactor assessed as palmitoleic acid levels relative to control; parameters: scale not given: the % may be the effect or the level left
Method in brief: as §2

[10] = system: Mycobacterium tuberculosis H37Rv; test: Inhibition of Mycobacterium tuberculosis H37Rv recombinant DesA3-mediated unsaturated fatty acid synthesis using Mycobacterium smegmatis MC2155 membrane and partially purified EthA as cofactors assessed as tuberculostearic acid levels relative control; parameters: scale not given: the % may be the effect or the level left
Method in brief: as §2

[11] = system: Mycobacterium tuberculosis H37Rv; test: Inhibition of Mycobacterium tuberculosis H37Rv recombinant DesA3-mediated unsaturated fatty acid synthesis using Mycobacterium smegmatis MC2155 membrane as cofactor assessed as palmitic acid levels relative to control; parameters: scale not given: the % may be the effect or the level left
Method in brief: as §2

[12] = system: Mycobacterium tuberculosis H37Rv; test: Inhibition of Mycobacterium tuberculosis H37Rv recombinant DesA3-mediated unsaturated fatty acid synthesis using Mycobacterium smegmatis MC2155 membrane as cofactor assessed as stearic acid levels relative to control; parameters: scale not given: the % may be the effect or the level left
Method in brief: as §2

[13] = system: Mycobacterium tuberculosis H37Rv; test: Inhibition of Mycobacterium tuberculosis H37Rv recombinant DesA3-mediated unsaturated fatty acid synthesis using Mycobacterium smegmatis MC2155 membrane as cofactor assessed as tuberculostearic acid levels relative to control; parameters: scale not given: the % may be the effect or the level left
Method in brief: as §2

[14] = system: Mycobacterium tuberculosis H37Rv; test: Inhibition of Mycobacterium tuberculosis H37Rv recombinant DesA3-mediated unsaturated fatty acid synthesis using Mycobacterium smegmatis MC2155 membrane and partially purified EthA as cofactors assessed as stearic acid levels relative to control; parameters: scale not given: the % may be the effect or the level left
Method in brief: as §2

Compound | MIC [1] [µg/mL] | MIC [2] [µg/mL] | MIC [3] [µg/mL] | Activity [4] [%] | Activity [5] [%] | Activity [6] [%] | Activity [7] [%] | MIC [8] [µg/mL] | Activity [9] [%] | Activity [10] [%] | Activity [11] [%] | Activity [12] [%] | Activity [13] [%] | Activity [14] [%]
CCc1cc(C(N)=S)ccn1 [ETHIONAMIDE] | 5 (≈ 30.1 µM) | 5 (≈ 30.1 µM) | – | – | – | – | – | – | – | – | – | – | – | –
CC(C)CCOc1ccc(NC(=S)Nc2ccc(OCCC(C)C)cc2)cc1 [TIOCARLIDE] | – | – | 5 (≈ 12.5 µM) | 4.4 | 49.8 | 1.9 | 0.1 | 5 (≈ 12.5 µM) | 0.1 | 42.8 | 54.1 | 1 | 44.7 | 1.1
